Measurements reported in ChEMBL document CHEMBL1157912, “Impact of nature and length of linker incorporated in agonists on toll-like receptor 9-mediated immune responses” (J Med Chem, 2010).

Legend:
[1] = target: T1, Toll-like receptor 9 (Homo sapiens) (UniProt Q9NR96); test: Induction of TLR9-mediated immune stimulation in human PBMC assessed as MIP1beta production at 10 ug/ml after 24 hrs by luminex multiplex assay (RVb = 0.03 +/- 0.02 ng/ml)
T1 sequence (whole entry): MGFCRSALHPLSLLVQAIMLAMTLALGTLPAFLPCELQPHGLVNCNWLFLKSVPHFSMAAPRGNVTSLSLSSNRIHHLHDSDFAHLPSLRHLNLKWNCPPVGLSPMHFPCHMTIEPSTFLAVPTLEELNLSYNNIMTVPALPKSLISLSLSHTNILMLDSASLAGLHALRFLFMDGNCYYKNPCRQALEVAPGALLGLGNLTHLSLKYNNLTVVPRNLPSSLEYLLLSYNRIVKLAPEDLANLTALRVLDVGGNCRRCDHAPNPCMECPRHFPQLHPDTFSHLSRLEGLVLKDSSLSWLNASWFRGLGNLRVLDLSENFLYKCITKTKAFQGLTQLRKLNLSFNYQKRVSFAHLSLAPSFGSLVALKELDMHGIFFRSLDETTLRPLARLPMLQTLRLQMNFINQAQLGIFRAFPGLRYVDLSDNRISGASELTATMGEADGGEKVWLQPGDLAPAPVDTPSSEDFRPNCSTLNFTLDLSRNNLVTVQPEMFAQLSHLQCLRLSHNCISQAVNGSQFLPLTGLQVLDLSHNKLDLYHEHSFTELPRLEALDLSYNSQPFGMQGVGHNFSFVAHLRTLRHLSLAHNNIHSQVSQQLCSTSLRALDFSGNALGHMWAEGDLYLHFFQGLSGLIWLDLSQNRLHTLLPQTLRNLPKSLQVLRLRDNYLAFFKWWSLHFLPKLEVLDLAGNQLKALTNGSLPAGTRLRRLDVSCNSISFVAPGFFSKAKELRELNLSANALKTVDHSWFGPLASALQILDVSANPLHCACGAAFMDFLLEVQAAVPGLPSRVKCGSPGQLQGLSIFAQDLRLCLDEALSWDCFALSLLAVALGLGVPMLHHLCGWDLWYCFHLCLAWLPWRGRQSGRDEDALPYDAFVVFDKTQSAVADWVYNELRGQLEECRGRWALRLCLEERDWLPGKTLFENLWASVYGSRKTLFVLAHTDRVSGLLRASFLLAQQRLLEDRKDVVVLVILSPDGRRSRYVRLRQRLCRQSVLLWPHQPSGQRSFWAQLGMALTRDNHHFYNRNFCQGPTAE

[2] = target: T2, Toll-like receptor 9 (Mus musculus) (UniProt Q9EQU3); test: Activation of mouse TLR9 expressed in HEK293 cells assessed as induction of NF-kappaB activity after 18 hrs by SEAP assay; assay type: cell-based
T2 sequence (whole entry): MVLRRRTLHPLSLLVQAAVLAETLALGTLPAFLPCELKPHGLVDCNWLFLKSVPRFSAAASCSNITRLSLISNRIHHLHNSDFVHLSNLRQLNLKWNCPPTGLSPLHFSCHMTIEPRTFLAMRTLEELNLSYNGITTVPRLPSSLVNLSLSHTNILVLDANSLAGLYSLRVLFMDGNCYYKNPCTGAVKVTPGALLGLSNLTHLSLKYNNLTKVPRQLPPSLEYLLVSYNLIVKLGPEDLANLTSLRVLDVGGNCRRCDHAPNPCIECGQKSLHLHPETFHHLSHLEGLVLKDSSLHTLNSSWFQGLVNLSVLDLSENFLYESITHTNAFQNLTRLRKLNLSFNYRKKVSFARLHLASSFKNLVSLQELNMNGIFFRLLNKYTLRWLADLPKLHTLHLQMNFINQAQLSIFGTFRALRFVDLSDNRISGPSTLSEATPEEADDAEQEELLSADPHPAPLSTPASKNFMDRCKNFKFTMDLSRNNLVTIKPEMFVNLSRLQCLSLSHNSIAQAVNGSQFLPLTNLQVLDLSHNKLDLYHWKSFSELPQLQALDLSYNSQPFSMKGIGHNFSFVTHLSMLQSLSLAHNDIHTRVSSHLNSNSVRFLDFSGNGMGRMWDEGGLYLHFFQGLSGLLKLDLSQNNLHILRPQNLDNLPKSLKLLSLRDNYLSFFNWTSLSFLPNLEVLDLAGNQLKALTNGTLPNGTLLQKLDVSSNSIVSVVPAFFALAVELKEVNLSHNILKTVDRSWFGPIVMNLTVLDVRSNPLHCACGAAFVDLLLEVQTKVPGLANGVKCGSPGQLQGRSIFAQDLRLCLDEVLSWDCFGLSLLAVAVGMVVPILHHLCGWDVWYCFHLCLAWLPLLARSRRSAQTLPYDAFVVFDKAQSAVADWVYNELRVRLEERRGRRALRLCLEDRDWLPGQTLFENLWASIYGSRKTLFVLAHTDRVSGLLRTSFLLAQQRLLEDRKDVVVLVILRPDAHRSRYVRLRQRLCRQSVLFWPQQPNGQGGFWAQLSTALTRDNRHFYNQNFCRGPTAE
Summary of the method: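 HEK293 cells stably expressing mouse TLR9 were grown in DMEM with 10% heat-inactivated FBS. At 80% confluence they were transiently transfected with a SEAP reporter plasmid (100 ng/well, lipofectamine) for 6 h. Medium was then replaced and agonists were added for 18 h. Supernatant SEAP was read with QuantiBlue substrate at 620-645 nm. Results are expressed as fold NF-κB activity over PBS control.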

[3] = target: T1, Toll-like receptor 9 (Homo sapiens); test: Induction of TLR9-mediated immune stimulation in human PBMC assessed as MIP1alpha production at 10 ug/ml after 24 hrs by luminex multiplex assay (RVb = 0.01 ng/ml)
[4] = target: T1, Toll-like receptor 9 (Homo sapiens); test: Induction of TLR9-mediated immune stimulation in human PBMC assessed as IL6 production at 10 ug/ml after 24 hrs by luminex multiplex assay (RVb = 0.01 ng/ml)
[5] = target: T1, Toll-like receptor 9 (Homo sapiens); test: Induction of TLR9-mediated immune stimulation in human PBMC assessed as MCP1 production at 2 ug/ml after 24 hrs by luminex multiplex assay (RVb = 0.08 +/- 0.02 ng/ml)
[6] = target: T2, Toll-like receptor 9 (Mus musculus); test: Induction of TLR9-mediated IL6 production in C57BL/6 mouse spleen cells after 24 hrs by ELISA; assay type: cell-based
Summary of the method: (§1)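 C57BL/6 mouse spleen cells were cultured with agonists at 0.1, 0.3, 1, 3 and 10 μg/mL for 24 h. Secreted IL-12 and IL-6 in the supernatants were measured by ELISA. Values are averages of triplicate wells from one representative of at least two independent experiments.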

[7] = target: T1, Toll-like receptor 9 (Homo sapiens); test: Induction of TLR9-mediated immune stimulation in human PBMC assessed as MIP1beta production at 2 ug/ml after 24 hrs by luminex multiplex assay (RVb = 0.03 +/- 0.02 ng/ml)
[8] = target: T2, Toll-like receptor 9 (Mus musculus); test: Induction of TLR9-mediated IL12 production in C57BL/6 mouse spleen cells after 24 hrs by ELISA; assay type: cell-based; summary of the method: as §1
[9] = target: T1, Toll-like receptor 9 (Homo sapiens); test: Induction of TLR9-mediated immune stimulation in human PBMC assessed as MCP1 production at 10 ug/ml after 24 hrs by luminex multiplex assay (RVb = 0.08 +/- 0.02 ng/ml)
[10] = target: T1, Toll-like receptor 9 (Homo sapiens); test: Induction of TLR9-mediated immune stimulation in human PBMC assessed as IL1Ralpha production at 10 ug/ml after 24 hrs by luminex multiplex assay (RVb = 0.12 +/- 0.03 ng/ml)

Activity [1]: 2.45 ng/mL | Activity [2]: Dose-dependent effect | Activity [3]: 0.76 ng/mL | Activity [4]: 0.89 ng/mL | Activity [5]: 0.25 ng/mL | Activity [6]: Dose-dependent effect | Activity [7]: 0.12 ng/mL | Activity [8]: Dose-dependent effect | Activity [9]: 9.5 ng/mL | Activity [10]: 109 ng/mL
SMILES: Cc1cn([C@H]2C[C@H](O[C@@H]3C[C@@H](O)C[C@@H](OP(=O)(S)O[C@H]4C[C@H](n5cc(C)c(=O)[nH]c5=O)O[C@@H]4COP(=O)(S)O[C@H]4[C@@H](O)[C@H](n5ccc(N)nc5=O)O[C@@H]4COP(=O)(S)O[C@H]4C[C@H](n5cc(C)c(=O)[nH]c5=O)O[C@@H]4COP(=O)(S)O[C@H]4C[C@H](n5cc(C)c(=O)[nH]c5=O)O[C@@H]4COP(=O)(S)O[C@H]4C[C@H](n5ccc6c(=O)[nH]c(N)nc65)O[C@@H]4COP(=O)(S)O[C@H]4[C@@H](O)[C@H](n5ccc(N)nc5=O)O[C@@H]4COP(=O)(S)O[C@H]4C[C@H](n5cc(C)c(=O)[nH]c5=O)O[C@@H]4COP(=O)(S)O[C@H]4[C@@H](O)[C@H](n5cnc6c(=O)[nH]c(N)nc65)O[C@@H]4COP(=O)(S)O[C@H]4C[C@H](n5cc(C)c(=O)[nH]c5=O)O[C@@H]4COP(=O)(S)O[C@H]4[C@@H](O)[C@H](n5ccc(N)nc5=O)O[C@@H]4COP(=O)(S)O[C@H]4C[C@H](n5cc(C)c(=O)[nH]c5=O)O[C@@H]4CO)C3)[C@@H](COP(=O)(S)O[C@H]3[C@@H](O)[C@H](n4ccc(N)nc4=O)O[C@@H]3COP(=O)(S)O[C@H]3C[C@H](n4cc(C)c(=O)[nH]c4=O)O[C@@H]3COP(=O)(S)O[C@H]3C[C@H](n4cc(C)c(=O)[nH]c4=O)O[C@@H]3COP(=O)(S)O[C@H]3C[C@H](n4ccc5c(=O)[nH]c(N)nc54)O[C@@H]3COP(=O)(S)O[C@H]3[C@@H](O)[C@H](n4ccc(N)nc4=O)O[C@@H]3COP(=O)(S)O[C@H]3C[C@H](n4cc(C)c(=O)[nH]c4=O)O[C@@H]3COP(=O)(S)O[C@H]3[C@@H](O)[C@H](n4cnc5c(=O)[nH]c(N)nc54)O[C@@H]3COP(=O)(S)O[C@H]3C[C@H](n4cc(C)c(=O)[nH]c4=O)O[C@@H]3COP(=O)(S)O[C@H]3[C@@H](O)[C@H](n4ccc(N)nc4=O)O[C@@H]3COP(=O)(S)O[C@H]3C[C@H](n4cc(C)c(=O)[nH]c4=O)O[C@@H]3CO)O2)c(=O)[nH]c1=O (stereo not given in full)
